Only some compounds are listed: those with a hit (about 6.4% of all), similar ones and a draw of the others.
EBV gp42 inh = inhibitors of Epstein-Barr virus glycoprotein 42; Q1HVG2; Fluorescence polarization binding assay, mP read-out; inhibition, % (tested at 21.74 µM); 220,000 tested, 0.42% active; AID 1085; in the data active = inhibition above about 50%
Target sequence (Q1HVG2 whole entry, looked up): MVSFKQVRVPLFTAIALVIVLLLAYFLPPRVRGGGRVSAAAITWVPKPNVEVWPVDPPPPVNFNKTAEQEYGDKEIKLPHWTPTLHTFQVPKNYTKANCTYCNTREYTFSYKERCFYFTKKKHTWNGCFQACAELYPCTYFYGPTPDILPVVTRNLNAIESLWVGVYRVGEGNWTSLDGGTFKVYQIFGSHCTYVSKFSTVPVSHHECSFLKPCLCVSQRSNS
GRIN3A LBD mod = modulators (binders) of human NR3A ligand-binding domain. NR3A LBD differential scanning fluorimetry, Tm shift; 0% = protein alone, 100% = glycine-bound protein. Tm shift relative to glycine control, % at 25 µM. 340,000 tested, 2.5% active;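 active = melting temperature shift of at least 10% of the positive control shift, at one fixed dose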
WT yeast gro inh = growth inhibition of WT yeast, mitochondrial fusion screen. 190,000 tested, 2.1% active. mitochondrial fusion phenotypic screen, WT strain. inhibition, % at 10 µM. AID 1362; in the data active = inhibition above about 58%; tested in S. cerevisiae
MPTP inh = blocks calcium-induced mitochondrial swelling; isolated mouse mitochondria, Ca2+ swelling absorbance, 30 min; AID 602449; 360,000 tested, 1.4% active; inhibition, % at 10 µM;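 active = inhibition of 50% or more, scaled per plate between neutral and stimulator controls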;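 note: 0% = DMSO wells given calcium and 100% = 1 mM EGTA wells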
TbMetRS inhib = blocks T. brucei methionyl-tRNA synthetase activity; purified T. brucei MetRS, ATP depletion, Kinase-Glo luminescence; inhibition, % at 11.9 µM; 360,000 tested, 0.4% active;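 active = inhibition above a per-plate cutoff of the control wells' mean inhibition plus 3 SD, cut at about 5.5% in these data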;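 note: 0% = DMSO wells median and 100% = median of wells with control inhibitor compound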
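Material: parasite MetRS enzyme / Replication: singlicate, one well per compound / Signal: luminescence of leftover ATP / Schedule: 2 h aminoacylation at 25 °C after 15 min preincubation / Medium: HEPES-MgCl2-KCl buffer plus DTT, spermine, BSA, pyrophosphatase / Doses: 11.9 µM single point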
CHOP inhibitor = blocks CHOP induction under ER stress | inhibition, % at 10 µM | 220,000 tested, 3.8% active | CHO-K1 CHOP-promoter luciferase, tunicamycin-induced, 15-18 h | AID 2732;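 active = compounds that reduced the stress-induced luciferase reporter signal by more than about 70% of percent inhibition, limit read from the data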;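 note: 0% = tunicamycin plus vehicle and 100% = wells without tunicamycin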
Rh123 counter = Rhodamine 123 counter-screen of mitochondrial pore hits | shares compounds with MPTP inh | isolated mitochondria, membrane potential, Rhodamine 123 fluorescence | inhibition, % at 10 µM | 5,000 tested, 78% active; in the data active = inhibition above about 22%;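 note: 0% = DMSO vehicle and 100% = positive control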
MPTP abs DR = dose response confirmation of mitochondrial permeability transition pore inhibitors. shares compounds with MPTP inh. 780 tested, 58% active. IC50, µM. isolated mitochondria swelling, absorbance. AID 651561; in the data active = IC50 below about 20 µM
MPTP cs DR = active in counter-screen for permeability transition pore inhibitors; shares compounds with MPTP inh; isolated mitochondria counterscreen, fluorescence read-out; IC50, µM; 780 tested, 49% active; AID 651564; in the data active = IC50 below about 80 µM
* = called active by the depositor; i = inactive; . = no result given.

SMILES	EBV gp42 inh	GRIN3A LBD mod	WT yeast gro inh	MPTP inh	TbMetRS inhib	CHOP inhibitor	Rh123 counter	others
Cc1cc(/C=C2\SC(=S)N(C)C2=O)c(C)n1-c1ccccc1O	.	-17	.	92*	0	.	67*
FC(F)(F)c1ccncc1-c1nnnn1-c1ccc(Cl)cc1	-2	-2	.	1	0	14	.
Cc1ccc(/C=N\NC(=O)c2ccc(Cn3cc(Br)c([N+](=O)[O-])n3)o2)o1	2	-4	-10	3	0	-25	.
CCCOC(=O)c1ccc(OCC(O)Cn2c(C)nc3ccccc32)cc1 (stereo not drawn)	11	0	19	53*	-1	65	103*
Cc1ccc(NC(=O)Cn2cnc3c(=O)n(C)c(=O)n(C)c32)c(C)c1	-12	2	-6	1	0	-2	.
COCCNC(=O)c1cc2nc3c(c(C(F)(F)F)n2n1)CCc1ccccc1-3	-13	-2	8	2	0	1	.
COc1ccc(-c2nn(-c3ccccc3)cc2C(=O)NCCCn2ccnc2)cc1	-13	-1	3	-1	-1	1	.
O=C(CNC(=O)c1cccc(Br)c1)N/N=C/c1cc(Br)cc(Br)c1O	-2	17*	8	66*	1	91*	13
O=C(NC1=NCCS1)c1cccc(F)c1	.	0	.	1	0	.	.
OCCN(CCO)c1nc2ccccc2[nH]1	-13	0	.	-1	0	7	.
OCC1(Cc2ccc(Cl)cc2)CCN(CCCc2ccccc2)CC1	-9	0	34	53*	1	10	-10	MPTP abs DR=10*
O=C1CCc2ccc(OCCCCN3CCN(c4cccc(Cl)c4Cl)CC3)cc2N1	-11	-3	84*	80*	-1	64	20*
CCN=C(NCC)SC1CC(=O)N(c2ccc(F)cc2)C1=O (stereo not drawn)	8	5	20	-2	0	5	.
COC(=O)C(C)Sc1nnc(Cc2cc(=O)[nH]c(=O)[nH]2)n1-c1ccc(OC)cc1 (stereo not drawn)	-8	-1	5	-2	0	40	.
O=C(NCc1ccc(F)cc1)c1ccc(CS(=O)(=O)Cc2ccc(F)cc2)o1	5	-1	0	-1	0	23	.
CCC(C)NS(=O)(=O)c1ccc(S(=O)(=O)N2CCCC3(CCCCC3)C2)cc1 (stereo not drawn)	-2	-6	37	88*	-1	56	100*
N=c1n(CCO)c2ccccc2n1Cc1ccc(Cl)cc1	-10	8	-3	89*	0	5	-3	MPTP abs DR=13*;MPTP cs DR=48*
CC(C)c1ccc(OCC(=O)Nc2ccncc2)cc1	.	-3	.	74*	0	.	71*
CCn1nccc1C(=O)Nc1cc(Cl)cc(Cl)c1	-19	-7	30	66*	1	1	75*
CCOC(=O)c1sc(NC(=O)c2ccccc2OC)nc1C	-14	2	-8	-1	0	68	.
O=C(NCC1COc2ccccc2O1)c1ccco1 (stereo not drawn)	-4	1	2	-6	2	-18	.
CCCCCCn1c(NCC)nc2c1c(=O)n(C)c(=O)n2C	0	-1	-5	56*	0	.	86*
O=C(NCCCN1CCc2ccccc2C1)Nc1ccc(Br)cc1	-2	2	25	93*	3	19	103*
Cc1ccc(SCCNC(=S)Nc2ccc(C)c(C)c2)cc1	-16	7	65	72*	-1	75*	91*
CCN(CC)CCC(c1ccc2c(c1)OCO2)c1c(OC)cc(OC)c2ccc(=O)oc12 (stereo not drawn)	-16	-1	.	0	0	1	.
SMILES	EBV gp42 inh	GRIN3A LBD mod	WT yeast gro inh	MPTP inh	TbMetRS inhib	CHOP inhibitor	Rh123 counter	others
Cc1ccc(/C=N/NC(=O)c2cc(C)oc2C)o1	-7	-1	32	-1	0	1	.
COC(=O)c1ccccc1NC(=O)CSc1nnc(C(CO)NC(=O)c2ccccc2Cl)n1C (stereo not drawn)	-7	-1	0	-2	-1	31	.
CCOC(=O)N1CCN(CCC(=O)c2ccc(Cl)cc2)CC1	-18	7	-5	103*	-1	-16	4	MPTP abs DR=i;MPTP cs DR=>80
CSCCC(NC(=O)c1ccc([N+](=O)[O-])cc1Cl)C(=O)OCC(=O)C12CC3CC(CC(C3)C1)C2 (stereo not drawn)	-28	-2	1	6	1	31	.
COc1ccc(N/N=C/c2c(C(=O)O)ccc3ccccc23)cc1	9	3	.	82*	0	96*	52*
COc1cc([N+](=O)[O-])ccc1NC(=O)Nc1cccnc1	.	-5	.	2	0	.	.
C=CCn1c(O)c(N=NC(=O)CNC(=O)c2cccs2)c2ccccc21	-8	1	-5	2	0	21	.
CCNC(=S)NC1CC2CCCC(C1)N2CCc1ccccc1 (stereo not drawn)	.	1	.	0	0	.	.
CC(OC(=O)c1ccc(O)cc1)C(=O)Nc1nc(-c2ccccc2)cs1 (stereo not drawn)	.	7	.	2	0	.	.
O=C(Nc1ccc(F)c(Cl)c1)c1csc([C@H]2C[C@H](O)[C@@H](CO)O2)n1	.	.	.	0	0	.	.
CN(C)CCN(C(=O)/C=C/c1cccs1)c1nc2ccc(F)cc2s1	6	-5	14	72*	-1	45	-8	MPTP abs DR=13*;MPTP cs DR=>80
COc1ccc(-n2cc(CNC3CCN(C)CC3)c(-c3cccc(F)c3)n2)cc1	-13	0	59*	93*	-1	-33	-14	MPTP abs DR=7*;MPTP cs DR=>80
O=C(NCc1ccncc1)c1ccc2nc([C@@H]3O[C@H](CO)[C@H](O)[C@H](O)[C@H]3O)[nH]c2c1	.	.	.	0	0	.	.
O=[N+]([O-])c1cccc(/C=N/N=C\c2ccccc2)c1	.	0	.	5	0	.	.
O=C(CCc1ccccc1)Nc1cc(Cl)ccc1O	-1	-4	20	68*	0	51	81*
N=c1n(Cc2ccc(Cl)cc2)c2ccccc2n1CC(O)COc1ccccc1 (stereo not drawn)	-9	-2	55	78*	0	83*	27*
O=C(CSC1=NS(=O)(=O)c2cc(Cl)ccc2N1)c1ccc(Cl)cc1	.	12*	.	98*	0	.	88*

Compound activity as filed in PubChem BioAssay.
